{"source": "PubChem BioAssay AID493134", "about": "(Broad Institute, 2011)", "note": "Several values for one entry are separate records, joined by “and”; a condition that tells them apart may be missing. Identical values can stand only once. Activity calls are given as the source filed them.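 How the source made its calls: active means growth inhibition with fitted half-maximal dose at or below ten times the top tested dose; inconclusive means flat curve with inhibition of 30 to 70%, or poor fit; inactive means the rest.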", "data": [{"tested_on": "C. albicans CaCi-2 growth, Alamar Blue fluorescence, 48 h", "test": "single-agent antifungal activity, Candida albicans – CaCi-2 strain, Alamar Blue, dry powder, set 7, counter-screen for antifungal drug resistance project, dose response (AID 493134)", "settings": "not given", "procedure,_shortened": "(§1)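 System: Fluconazole-resistant clinical Candida albicans isolate CaCi-2 | Doses: Pinned test compound | Incubation: Compound exposure 48 h at 37 °C unshaken, dye 2 h room temperature | Technique: Alamar Blue fluorescence, 1:200 final, Ex 544 nm, Em 590 nm | Read-out basis: Relative yeast growth from fluorescence, loss marking intrinsic toxicity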", "values": [{"smiles": "COC(=O)Cn1nc(-c2ccccc2)c2ccc(C(F)(F)F)cc21", "AC50": "16.4 µM"}, {"smiles": "COC(=O)Cn1c2ccccc2c2nc3n(c(=O)c21)CCS3", "AC50": "> 26 µM (inactive)"}, {"smiles": "COC(=O)Cn1nc(-c2ccccc2)c2cc(OC)ccc21", "AC50": "20.3 µM"}]}, {"tested_on": "not listed separately", "test": "single-agent antifungal activity, Candida albicans – CaCi-2 strain, Alamar Blue, dry powder, set 7, counter-screen for antifungal drug resistance project, dose response (AID 493134)", "settings": "C. albicans CaCi-2 growth, Alamar Blue fluorescence, 48 h; at 19.5 µM (top of the series)", "procedure,_shortened": "as §1", "values": [{"smiles": "COC(=O)Cn1nc(-c2cncnc2)c2ccccc21", "activity change, negative = inhibition": "7.98% (inactive)"}]}, {"tested_on": "not listed separately", "test": "single-agent antifungal activity, Candida albicans – CaCi-2 strain, Alamar Blue, dry powder, set 7, counter-screen for antifungal drug resistance project, dose response (AID 493134)", "settings": "C. albicans CaCi-2 (fluconazole-resistant clinical isolate) growth, Alamar Blue fluorescence, 48 h; at 26 µM (top of the series)", "procedure,_shortened": "as §1", "values": [{"smiles": "CN(C)C(=O)Cn1nc(-c2ccccc2)c2ccccc21", "activity change, negative = inhibition": "-25% (inactive)"}, {"smiles": "COC(=O)Cn1nc(-c2ccccc2)c2cc(F)ccc21", "activity change, negative = inhibition": "-6.49% (inactive)"}, {"smiles": "COC(=O)Cn1nc(-c2cccc(F)c2)c2ccccc21", "activity change, negative = inhibition": "16% (inactive)"}, {"smiles": "COC(=O)Cn1nc(-c2cccc(C)c2)c2ccccc21", "activity change, negative = inhibition": "7.2% (inactive)"}, {"smiles": "COC(=O)Cn1nc(-c2ccccc2)c2ccc(F)cc21", "activity change, negative = inhibition": "5.28% (inactive)"}, {"smiles": "CC(C)(C)OC(=O)Cn1nc(-c2ccccc2)c2ccccc21", "activity change, negative = inhibition": "-0.465% (inactive)"}, {"smiles": "CCOC(=O)Cn1nc(-c2ccccc2)c2ccccc21", "activity change, negative = inhibition": "-5.31% (inactive)"}, {"smiles": "O=C(Cn1c2ccccc2c2nc3n(c(=O)c21)CCS3)N1CCCC1", "activity change, negative = inhibition": "-14.3% (inactive) and -26.7% (inactive)"}, {"smiles": "COC(=O)Cn1nc(-c2ccccc2OC)c2ccccc21", "activity change, negative = inhibition": "-23.3% (inactive)"}, {"smiles": "CC(C)OC(=O)Cn1nc(-c2ccccc2)c2ccccc21", "activity change, negative = inhibition": "-0.006% (inactive)"}, {"smiles": "COC(=O)Cn1nc(-c2ccccc2)c2ccc(C)cc21", "activity change, negative = inhibition": "0.047% (inactive)"}, {"smiles": "COC(=O)Cn1nc(-c2ccccc2)c2ccccc21", "activity change, negative = inhibition": "-5.47% (inactive)"}, {"smiles": "COCCn1nc(-c2ccccc2)c2ccccc21", "activity change, negative = inhibition": "-0.717% (inactive)"}, {"smiles": "O=C(Cn1nc(-c2ccccc2)c2ccccc21)Oc1ccccc1", "activity change, negative = inhibition": "6.4% (inactive)"}, {"smiles": "COC(=O)Cn1nc(-c2cccc(OC)c2)c2ccccc21", "activity change, negative = inhibition": "-0.691% (inactive)"}, {"smiles": "c1ccc(-c2nn(Cc3nn[nH]n3)c3ccccc23)cc1", "activity change, negative = inhibition": "9.64% (inactive)"}, {"smiles": "COC(=O)Cn1nc(-c2ccccc2C)c2ccccc21", "activity change, negative = inhibition": "-21.2% (inactive)"}, {"smiles": "COC(=O)Cn1nc(-c2ccccc2)c2ccc(C#N)cc21", "activity change, negative = inhibition": "21.8% (inactive)"}, {"smiles": "COC(=O)Cn1nc(-c2ccc(C(F)(F)F)cc2)c2ccccc21", "activity change, negative = inhibition": "4.42% (inactive)"}, {"smiles": "COC(=O)Cn1nc(-c2ccccc2)c2cc(C)ccc21", "activity change, negative = inhibition": "2.54% (inactive)"}, {"smiles": "N#CCn1nc(-c2ccccc2)c2ccccc21", "activity change, negative = inhibition": "11% (inactive)"}, {"smiles": "COC(=O)Cn1nc(-c2ccccc2)c2ccc(OC)cc21", "activity change, negative = inhibition": "-26.5% (inactive)"}]}]}
